Experimental data from different studies.

test system | setting | AUC(0-inf) [µg·h/mL] | SMILES
male CD-1 mouse, plasma | oral, 50 mg/kg | 60.6 | COc1cc(OC)c2nccc(N3CCc4c(cc(Cn5ccnc5)cc4-c4cn(C)nc4C(F)(F)F)C3=O)c2c1
male BALB/c mouse, plasma | intravenous, 5 mg/kg | 126 | CC[C@H](C)[C@@H]1NC(=O)[C@@](C)(NC(=O)[C@H](CCCNC(=N)N)NC(=O)[C@H](CC(C)C)NC(=O)[C@@H](NC(=O)[C@H](CCC(N)=O)NC(=O)[C@H](CC(C)C)NC(C)=O)[C@@H](C)O)CCCC=CCCC[C@@](C)(C(=O)N[C@@H](CC(C)C)C(=O)N[C@@H](Cc2ccc3ccccc3c2)C(N)=O)NC(=O)[C@H](CCCNC(=N)N)NC(=O)[C@H](CCC(N)=O)NC1=O
male C57BL/6 mouse, plasma | oral, 100 mg/kg/day | 38 | Cc1ccc(NC(=O)c2ccc(CN3CCN(C)CC3)cc2)cc1Nc1nccc(-c2cncc(-c3oncc3C)c2)n1
male CD-1 mouse, plasma | oral, 150 mg/kg | 527 | CCc1cc(C(=O)NC)c2nccc(N3CCc4c(cc(Cn5ccnc5)cc4-c4cn(C)nc4C(F)(F)F)C3=O)c2c1
male BALB/c mouse, plasma | oral, 10 mg/kg | 0.182 | CNCCN(C)c1cc(C#N)cc(CCc2cc(C)cc(N)n2)c1
female BALB/c mouse, plasma | intraperitoneal, 10 mg/kg | 9.52 | O=S(=O)(c1ccc(-c2ccc3nccc(Nc4ccncn4)c3c2)cc1)N1CCOCC1
male CD-1 mouse, plasma | oral, 50 mg/kg | 36.3 | Cc1ccc2cncc(N3CCc4c(cc(Cn5ccnc5)cc4-c4cn(C)nc4C(F)(F)F)C3=O)c2c1
female mouse, plasma | oral, 30 mg/kg, single dose | 285 | Cc1nc(-c2cnc(NC(C)C)n(C)c2=O)ccc1Oc1ccnc(-c2cnn(C)c2)c1
mouse, plasma | intraperitoneal, 10 mg/kg | 1.72 | CN1CCN(C(=O)CN[C@@H]2C[C@H]2c2ccc(OCc3ccccc3)cc2)CC1
female BALB/c mouse, plasma | intravenous, 1 mg/kg | 1.46 | CC(C)(Nc1nc(-c2ccccn2)nc2ccccc12)c1ccccn1
male CD-1 mouse, plasma | oral, 50 mg/kg | 145 | CNC(=O)c1cc(OC)cc2c(N3CCc4c(cc(Cn5ccnc5)cc4-c4cn(C)nc4C(F)(F)F)C3=O)ccnc12
male CD-1 mouse, plasma | oral, 10 mg/kg | 4.95 | Cc1cc(NC(=O)c2cccc3cc(-c4cccc5[nH]nc(N)c45)ccc23)ccc1F
male CD-1 mouse, plasma | oral, 5 mg/kg, single dose | 13.8 | COc1nc(-c2cc(C)c(N[C@@H](C)c3cc(F)cc(F)c3)nn2)ccc1-n1cnc(C)c1
FVB mouse, brain | oral, 70 mg/kg, single dose | 158 | COc1cc2c(Nc3ccc(Cl)c(Cl)c3F)ncnc2cc1OC[C@@H]1C[C@@H]2CN(C)C[C@@H]2C1
male C57BL/6 mouse, plasma | intraperitoneal, 25 mg/kg, single dose | 16.6 | CC(C)(C)c1ccc(O)c(CN(Cc2cc(C(C)(C)C)ccc2O)C2CCC(NC(N)=O)CC2)c1 (centres unmarked)
male CD-1 mouse, plasma | intravenous, 3 mg/kg | 3.33 | CCc1cc(OC)c2nccc(N3CCc4c(cc(Cn5ccnc5)cc4-c4cn(C)nc4C(F)(F)F)C3=O)c2c1
male C57BL/6 mouse, brain | intraperitoneal, 30 mg/kg, single dose | 1.43 | CN1C(=O)c2ccccc2[S@+]([O-])c2ccc(C(=O)NCCc3cccs3)cc21
